From article PMC3353655 (Journal of the American Chemical Society, 2012)

What was measured:
Sortase B (SrtB) = biological target: T1, Sortase B (SrtB) (Staphylococcus aureus, UniProt Q2FZE3); experiment: Fluorescence polarization binding of fluorescein-labeled lantipeptides to SrtB
T1 sequence (Q2FZE3 31-244 limits assumed): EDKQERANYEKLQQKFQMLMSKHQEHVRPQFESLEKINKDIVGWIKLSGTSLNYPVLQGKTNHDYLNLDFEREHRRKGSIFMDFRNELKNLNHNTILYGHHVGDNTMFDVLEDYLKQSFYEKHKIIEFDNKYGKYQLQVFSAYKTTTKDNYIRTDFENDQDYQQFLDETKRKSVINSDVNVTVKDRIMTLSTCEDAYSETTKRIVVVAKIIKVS
Summary of the method: (§1)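 Binding constants were measured by fluorescence polarization. Test compounds were synthetic lantipeptides labeled with 5-carboxyfluorescein, with a C-terminal polyethylene glycol tail added for solubility. Sortase B was run in the same format as Sortase A. Each data point is the average of at least three independent measurements.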

SrtA = experiment: Inhibition of SrtA catalyzed cleavage of a peptide substrate; format: biochemical, Staphylococcus aureus; conditions: peptide at a concentration of up to 1 mM; data not shown
Summary of the method: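 SrtA cleaved a peptide substrate; this reaction has a Km of 80 μM. The test compound was tested at concentrations up to 1 mM.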

Sortase A (SrtA) = biological target: T2, Sortase A (SrtA) (Staphylococcus aureus, UniProt Q2FV99); experiment: Fluorescence polarization binding of fluorescein-labeled lantipeptides to SrtA; conditions: SrtA binding compared with 2(2S,6R)
T2 sequence (Q2FV99 60-206 limits assumed): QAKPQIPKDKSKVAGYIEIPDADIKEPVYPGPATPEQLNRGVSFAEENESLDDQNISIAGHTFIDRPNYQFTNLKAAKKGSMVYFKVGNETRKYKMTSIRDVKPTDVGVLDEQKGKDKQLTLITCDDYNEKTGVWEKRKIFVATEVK
Summary of the method: as §1

Compound	affinity to SrtB (in words) (Sortase B (SrtB); fluorescein-labeled peptide)	Kd (Sortase B (SrtB); read-out: Kd [μM], SrtB, SrtA was replaced by Sortase B (SrtB), 50 mM Tris HCl, 50 mM NaCl, 5 mM CaCl2, 1.2 mM TCEP, average of at least three independent measurements) [µM]	inhibition of SrtA catalyzed cleavage of a peptide substrate (SrtA)	fold weaker binder than 2(2S,6R) (Sortase A (SrtA)) [fold]
CC[C@H](C)[C@H](NC(=O)[C@H](CCCNC(=N)N)NC(=O)CNC(=O)[C@H](Cc1c[nH]c2ccccc12)NC(=O)[C@@H]1CSC[C@@H](NC(=O)[C@H](Cc2ccc(O)cc2)NC(=O)[C@H](Cc2c[nH]c3ccccc23)NC(=O)[C@H](CC(C)C)NC(=O)CNC(=O)[C@H](CCCNC(=N)N)NC(=O)c2ccc3c(c2)C(=O)OC32c3ccc(O)cc3Oc3cc(O)ccc32)C(=O)N[C@@H](CC(C)C)C(=O)N[C@@H](CO)C(=O)N1)C(=O)NCC(=O)N[C@@H](CCCNC(=N)N)C(=O)N[C@@H](CCCNC(=N)N)C(=O)NCCCOCCOCCOCCCNC(=O)CCC(=O)NCCCOCCOCCOCCCNC(=O)CCC(=O)NCCCOCCOCCOCCCNC(=O)CCC(=O)N[C@@H](C)C(=O)O [2(2S,6R)]	no detectable affinity	> 300	unable to inhibit	
CC[C@H](C)[C@H](NC(=O)[C@H](CCCNC(=N)N)NC(=O)CNC(=O)[C@H](Cc1c[nH]c2ccccc12)NC(=O)[C@@H]1CSC[C@@H](NC(=O)[C@H](Cc2ccc(O)cc2)NC(=O)[C@H](Cc2c[nH]c3ccccc23)NC(=O)[C@H](CC(C)C)NC(=O)CNC(=O)[C@H](CCCNC(=N)N)NC(=O)c2ccc3c(c2)C(=O)OC32c3ccc(O)cc3Oc3cc(O)ccc32)C(=O)N[C@@H](CC(C)C)C(=O)N[C@@H]([C@@H](C)O)C(=O)N1)C(=O)NCC(=O)N[C@@H](CCCNC(=N)N)C(=O)N[C@@H](CCCNC(=N)N)C(=O)NCCCOCCOCCOCCCNC(=O)CCC(=O)NCCCOCCOCCOCCCNC(=O)CCC(=O)NCCCOCCOCCOCCCNC(=O)CCC(=O)N[C@@H](C)C(=O)O [6(2S,6R)]				10
